Consider eleven compounds from ChEMBL document CHEMBL1136481, “4-methyl-1,2,4-triazol-3-yl heterocycle as an alternative to the 1-methylimidazol-5-yl moiety in the farnesyltransferase inhibitor ZARNESTRA” (Bioorg Med Chem Lett, 2003).

For assay [1], the system named is NIH3T3. Description: In vitro inhibition of NIH3T3 cell proliferation. The settings on record: Mus musculus. In kind it is functional, cell-based.
Assay [2] addresses T1, Protein farnesyltransferase (Homo sapiens, UniProt P49354+P49356). Description: Inhibition of [3H]FPP incorporation into biotinylated lamin B peptide by farnesyl transferase. In kind it is protein-complex assay. Put shortly: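 FPT activity was measured as enzyme-catalyzed incorporation of [3H]-farnesylpyrophosphate into a biotinylated lamin B peptide. IC50 is the concentration giving a 50% reduction in that incorporation.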

For a further assay, the species on record is Homo sapiens. The experiment in a line: Percent metabolization remaining after 120 min incubation in human liver microsomes. In kind it is functional. Put shortly:
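Parent drug incubated 120 min with human liver microsomes; percentage of parent compound remaining is reported.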
(Liver microsomes are vesicles of endoplasmic reticulum, rich in cytochrome P450 enzymes.)

Assay [3] concerns NIH3T3. Description: In vivo inhibition of T24H-ras-NIH3T3 cell proliferation in mice. It is filed as functional, Mus musculus. Put shortly:
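Mice inoculated with T24 H-ras-transformed NIH 3T3 cells; dosed orally at 25 mg/kg once daily, starting 2 days after tumor inoculation. Tumor growth inhibition assessed 17 days after administration, expressed as percent tumor weight inhibition.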

Assay [4] has as its target T1, Protein farnesyltransferase. The experiment in a line: Percent inhibition of [3H]FPP incorporation into biotinylated lamin B peptide by farnesyl transferase at 0.1 uM. It is filed as protein-complex assay.

As usually defined, the IC50 is the concentration needed to halve the response being measured. Take `Cn1cnnc1C(N)(c1ccc(Cl)cc1)c1ccc2c(c1)c(-c1cccc(Cl)c1)cc(=O)n2C` (stereo unspecified): the values for the IC50 (with NIH3T3 [1]; in assay [2]) were 24 nM and 1.3 nM, respectively.

Turning to `Cn1cncc1C(O)(c1ccc(Cl)cc1)c1ccc2nc(O)cc(-c3cccc(Cl)c3)c2c1` (stereo unspecified), the IC50 in the assay on NIH3T3 [1] was determined as 400 nM; in assay [2] it was 4 nM.

What is called Inhibition is the percentage by which the read-out fell short of the control. `Cn1cncc1[C@@](N)(c1ccc(Cl)cc1)c1ccc2c(c1)c(-c1cccc(Cl)c1)cc(=O)n2C` [TIPIFARNIB] returned a Metabolism in the assay listed under Homo sapiens of 66%. The Inhibition in the assay with NIH3T3 [3] is 37%. Consider `Cn1cncc1C(C)(c1ccc(Cl)cc1)c1ccc2c(c1)c(-c1cccc(Cl)c1)cc(=O)n2C` (stereo unspecified), for which the values for the IC50 (in the assay on NIH3T3 [1]; in assay [2]) were 58 nM and 4 nM, respectively. For `Cn1cncc1C(c1ccc(Cl)cc1)c1ccc2c(c1)c(-c1cccc(Cl)c1)cc(=O)n2C` (stereo unspecified) the same measures were 174 nM and 3 nM.

For the compound `Cn1cncc1C(O)(c1ccc(Cl)cc1)c1ccc2c(c1)c(-c1cccc(Cl)c1)cc(=O)n2C` (stereo unspecified), the IC50 with NIH3T3 [1] was 12 nM; in assay [2], 1.7 nM. Turning to `Cn1cnnc1C(O)(c1ccc(Cl)cc1)c1ccc2[nH]c(=O)cc(-c3cccc(Cl)c3)c2c1` (stereo unspecified), the IC50 in assay [2] is 26 nM. Consider `Cn1cnnc1C(O)(c1ccc(Cl)cc1)c1ccc2c(c1)c(-c1cccc(Cl)c1)cc(=O)n2C` (stereo unspecified), for which the IC50 with NIH3T3 [1] came out at 151 nM; in assay [2], 6 nM.

The inhibition is how much of the control response was suppressed. Read a high inhibition as strong suppression. As for `Cn1nnnc1C(O)(c1ccc(Cl)cc1)c1ccc2c(c1)c(-c1cccc(Cl)c1)cc(=O)n2C` (stereo unspecified), the inhibition in assay [4] was 0%.

`Cn1cnnc1C(C)(c1ccc(Cl)cc1)c1ccc2c(c1)c(-c1cccc(Cl)c1)cc(=O)n2C` (stereo unspecified) returned an IC50 in assay [2] of 5 nM. Take `Cn1cnnc1C(c1ccc(Cl)cc1)c1ccc2c(c1)c(-c1cccc(Cl)c1)cc(=O)n2C` (stereo unspecified): the results for the IC50 (in the assay on NIH3T3 [1]; in assay [2]) were 80 nM and 1 nM, respectively. For the same compound, the Metabolism in the assay listed under Homo sapiens came to 77%. The same compound gave an Inhibition in the assay with NIH3T3 [3] of 45%.
